The list is not random: actives were taken first. Their share in the collection is about 2.2%.
Granule exo inh: lytic granule exocytosis inhibition. inhibition, % at 10 µM. actives 0.66% (n = 360,000). AID 651702. TALL-104 LAMP-1 surface exposure, flow cytometry; cells stimulated with thapsigargin and PMA;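 active = inhibition above about 55%, limit read from the data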
ASAP1 inh: blocks human ASAP1-stimulated Arf1 GTP hydrolysis. Q9ULH1. GDP FP detection. inhibition, % at 16.5 µM. actives 0.19% (n = 360,000). AID 624377; in the data active = inhibition above about 25%
Target sequence (Q9ULH1 325-724 limits assumed): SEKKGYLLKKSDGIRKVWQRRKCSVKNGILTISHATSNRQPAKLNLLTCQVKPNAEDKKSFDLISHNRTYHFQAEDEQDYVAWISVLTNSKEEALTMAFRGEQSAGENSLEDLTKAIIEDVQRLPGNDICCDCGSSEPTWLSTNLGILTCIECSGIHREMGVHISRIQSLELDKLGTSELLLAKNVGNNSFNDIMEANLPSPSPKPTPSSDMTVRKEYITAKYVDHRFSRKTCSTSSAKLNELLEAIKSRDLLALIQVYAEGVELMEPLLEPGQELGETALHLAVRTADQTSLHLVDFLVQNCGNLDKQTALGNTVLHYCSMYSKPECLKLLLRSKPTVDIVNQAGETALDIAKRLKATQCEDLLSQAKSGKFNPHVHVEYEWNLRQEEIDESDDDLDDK
V-ATPase pH: alters yeast V-ATPase proton transport | S. cerevisiae, pHLuorin cytosolic pH fluorescence | response, % at 10 µM | actives 0.37% (n = 350,000) | AID 504577; in the data active = response mostly above about 7.3%, no sharp cut-off; inactive = mostly below about 5.4%; also: actives read high
ARFGAP1 inhibitor: rat ARFGAP1 inhibition | Arfgap1-stimulated ARF1 GTP hydrolysis, GDP FP detection | inhibition, % at 16.5 µM | actives 0.26% (n = 360,000) | AID 651572;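 active = inhibition above a per-plate limit, mean inhibition of low control wells plus 3 SD, cut at about 25% in these data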
Target sequence (Q62848 1-136 limits assumed): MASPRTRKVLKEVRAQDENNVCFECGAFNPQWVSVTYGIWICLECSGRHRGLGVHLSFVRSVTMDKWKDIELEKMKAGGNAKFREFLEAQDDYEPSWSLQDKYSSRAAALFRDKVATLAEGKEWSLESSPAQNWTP
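system = rat Arfgap1 catalytic domain, aa 1-136 | technique = FP, GDP Alexa 633 tracer displaced from anti-GDP antibody, 620/688 nm | compound = one concentration, 16.5 µM, DMSO 1.26% | medium = HEPES-based buffer, pH 7.5 | timing = compound-enzyme preincubation 20 min, reaction 120 min, detection 60 min, 25 °C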
CendR NRP1 mod: modulators of CendR peptide binding to human neuropilin-1; O14786; FAM-RPARPAR peptide binding to NRP-1, fluorescence polarization; inhibition, % at 25 µM; actives 0.85% (n = 360,000);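 active = inhibition or corrected inhibition above about 18%, plus a signal ratio from 0.5 to 1.5, limit read from the data, passing the limit was not always enough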
V-ATPase pH SP: regulators of yeast V-ATPase proton transport | shares compounds with V-ATPase pH | S. cerevisiae pHLuorin cytosolic pH | response, % at 10 µM | actives 2% (n = 980) | AID 602197; in the data active = response above about 24%
A number is an active result; - = inactive; . = no result shown.

SMILES	Granule exo inh	ASAP1 inh	V-ATPase pH	ARFGAP1 inhibitor	CendR NRP1 mod	V-ATPase pH SP
Cc1ccc(C(=O)OCC(=O)NCc2cccs2)cc1	-	-	9.9	-	-	-
Cc1ccc(CNC(=O)c2ccc(S(=O)(=O)N3CCCCCC3)cc2)cc1	-	-	-	-	-	.
O=C(Nc1nncs1)C1CC(=O)N(CCc2ccc(F)cc2)C1 (centres undefined)	-	-	-	-	-	.
CCOC(Cn1cc([N+](=O)[O-])c(=O)[nH]c1=O)OCC	-	-	-	-	-	.
O=C(NCCC1=CCCCC1)C1CCCN(S(=O)(=O)c2cccc3cccnc23)C1 (centres undefined)	-	-	7.3	-	-	-
CCOC(=O)[C@]12CCCC=C1N(Cc1ccc(Cl)cc1Cl)C(=O)[C@H](CC(=O)NCC13CC4CC(CC(C4)C1)C3)C2	-	-	.	-	-	.
CCc1nc(SCC(=O)Nc2nccs2)c2oc3ccccc3c2n1	-	-	10	-	-	-
O=C1NC(=S)N/C1=C/c1cccc2ccccc12	-	-	9.1	-	-	-
O=C(NCCC1=CCCCC1)c1cc2ccccc2oc1=O	-	-	10	-	-	-
CC(C)C[C@H]1COc2cc(Br)ccc2S(=O)(=O)N1Cc1cccc(Cl)c1	.	-	.	-	.	.
CC(=O)c1ccccc1C(=O)N1CCC(CCC(=O)NCc2ccc(F)cc2)CC1	-	-	.	-	-	.
CCC1CCCCN1C(=O)COC(=O)c1ccc(Br)o1 (centres undefined)	-	-	-	-	-	.
O=C/C(=C\Nc1ccc(Br)cc1)c1nc2ccccc2o1	-	-	8.9	-	-	-
Cn1c(SCc2ccccc2)nccc1=O	-	-	-	-	-	.
O=c1c2ccccc2sn1-c1cccc(Cl)c1	-	-	-	-	-	-
Cc1ccc2c(c1C)NC(C(=O)O)C1CC=CC21 (centres undefined)	-	.	-	.	-	.
Nc1[nH]c(C(=O)c2ccc(Br)cc2)c(-c2ccc(Cl)cc2[N+](=O)[O-])c1C(=O)NCCc1c[nH]c2ccccc12	.	-	.	-	.	.
CCN1CCN(c2nc3c(c(=O)[nH]c(=O)n3C)n2CCCc2ccccc2)CC1	-	-	-	-	-	.
C[C@H]1COc2cc(NCCO)ccc2S(=O)(=O)N1	.	-	.	-	.	.
COc1ccccc1CNC(=O)CCS(=O)(=O)c1ccc2c(c1)CCCN2C(C)=O	-	-	-	-	-	.
C[C@@H]1Cn2cnc(C(=O)N[C@@H](C)c3ccccc3)c2C(=O)N1	-	-	4.2	-	-	-
COc1ccc(-c2c(-c3cc(OC)cc(OC)c3)n(C)c3ccc(-c4ccc(OC)c(F)c4)cc23)cc1	-	-	-	-	-	.
COc1ccc(CNCC(O)(c2ccccc2)c2ccc(Cl)cc2)cc1 (centres undefined)	-	-	11.2	-	-	-
Nc1ccn([C@@H]2O[C@H](C(=O)N[C@H](Cc3ccccc3)C(=O)N3CCN(C(=O)N4CCOCC4)CC3)[C@@H](O)[C@H]2O)c(=O)n1	.	-	.	-	.	.
Cc1sc(NC(=O)Cc2ccc3c(c2)OCO3)nc1-c1ccc2c(c1)CCN2C(=O)c1ccc(F)cc1	-	-	10.6	-	-	-
SMILES	Granule exo inh	ASAP1 inh	V-ATPase pH	ARFGAP1 inhibitor	CendR NRP1 mod	V-ATPase pH SP
N#CCCN(C(=O)COC(=O)c1cc(=O)[nH]c2ccccc12)c1ccccc1	-	-	-	-	-	.
Cc1ccc(N2CC(C(=O)OCc3nnc(-c4ccccc4)o3)CC2=O)cc1 (centres undefined)	-	-	-	-	-	.
CCN(CC)c1ccc(C2C(C(=O)Nc3ccccn3)=C(C)NC3=C2C(=O)CC(C)(C)C3)cc1 (centres undefined)	-	-	17	-	-	-
Oc1cccc(NC(=S)N=Nc2c(O)[nH]c3ccccc23)c1	-	-	-	-	-	.
CCc1sc(C(=O)NCc2ccco2)cc1C	-	-	12	-	-	-
Cc1ccc(C(=O)NNC(=O)CCn2nnc3ccccc32)cc1	-	-	11	-	-	-
COCCN=C1Sc2ccccc2[C@@H]2C[C@H]3[C@H](CON3C)CN12	.	-	.	-	.	.
CCCCN1CC[C@H]2C=CC[C@@H](C(=O)NCCc3ccccc3)[C@H]2C1=O	-	-	-	-	-	.
Clc1ccc(CSC2=NCCCN2)cc1Cl	-	-	-	-	-	-
Cc1ccc(NC(=O)c2ncn(CCCN3CCN(c4ncccn4)CC3)n2)cc1C	-	-	-	-	-	.
C=CCN(C(=O)CNS(=O)(=O)c1ccccc1)C(C(=O)NCCOC)c1ccncc1 (centres undefined)	-	-	22	-	-	-
CC1CCCCN1S(=O)(=O)c1coc(C(N)=O)c1 (centres undefined)	-	-	7.0	-	-	-
COc1ccc(C(=O)C2CCCN(C(=O)C3=CCCC3)C2)cc1OC (centres undefined)	-	-	10	-	-	-
COc1ccc(/C=C2\C(=O)NCC(=O)N2C)cc1	-	-	252.9	-	-	-
CCOC(=O)/C(C#N)=C/c1cc2ccccc2nc1N1CCOCC1	-	-	-	-	-	.
CC1CCCCC1NC(=O)Cn1nnc2ccccc2c1=O (centres undefined)	-	-	17.6	-	-	-
O=C(NNS(=O)(=O)c1ccccc1[N+](=O)[O-])c1ccccc1Cl	-	-	12	-	-	-
O=C(NCCS(=O)(=O)NC1CCCCC1)c1ccc2c(c1)OCO2	-	-	7.1	-	-	-
CC(NC(=O)COC(=O)/C=C/c1cccc(C(F)(F)F)c1)c1ccccc1 (centres undefined)	-	-	21	-	-	-
CCOc1c2ccc(C(=O)NCc3ccc(C)cc3)cc2nn1CCOC	-	-	-	-	-	.
COc1ccc(OC)c(CNC(=O)C2CCN(S(C)(=O)=O)CC2)c1	-	-	11	-	-	-
Cc1c(COC(=O)NC(C)C)c(COC(=O)NC(C)C)c2n1CS(=O)(=O)C2	.	-	.	-	.	.
COC(=O)C1=C(C)N(C)C(=NCc2ccccc2)NC1c1ccccc1 (centres undefined)	.	-	.	-	.	.
CN(C)CCNC(=O)c1cccc(S(=O)(=O)Nc2ccc(F)cc2)c1	-	-	6.2	-	-	-
C[C@H](NS(=O)(=O)c1ccccc1F)C(=O)OCC(=O)Nc1ccc2c(c1)OCCO2	-	-	-	-	-	.
O=C(NCC1CCCCC1)c1ccc([N+](=O)[O-])cc1	-	-	-	-	-	.

Screens: PubChem, several laboratories
